Reference: ChEMBL document CHEMBL1155885, “Discovery and optimization of pyridazinone non-nucleoside inhibitors of HIV-1 reverse transcriptase” (Bioorg Med Chem Lett, 2008)
Each block holds one compound with its values, some of them ahead of it.

Columns and labels:
Cytochrome P450 3A4 = Cytochrome P450 3A4 (Homo sapiens, UniProt P08684); assay: Inhibition of recombinant CYP3A4; assay type: ADME
In short: (§1)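 Fluorogenic assay using 7-benzyloxy-4-(trifluoromethyl)-coumarin as substrate; IC50 reported in micromolar.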

[1] = molecular target: T1, Human immunodeficiency virus type 1 reverse transcriptase (Human immunodeficiency virus 1, UniProt Q72547); assay: Inhibition of HIV1 wild-type reverse transcriptase by scintillation counting assay
[2] = molecular target: Human immunodeficiency virus type 1 reverse transcriptase (Human immunodeficiency virus 1, UniProt Q72547, Y181C); assay: Inhibition of HIV1 reverse transcriptase Y181C mutant by scintillation counting assay
[3] = molecular target: Human immunodeficiency virus type 1 reverse transcriptase (Human immunodeficiency virus 1, UniProt Q72547, K103N); assay: Inhibition of HIV1 reverse transcriptase K103N mutant by scintillation counting assay
Cytochrome P450 2D6 = Cytochrome P450 2D6 (Homo sapiens, UniProt P10635); assay: Inhibition of CYP2D6; assay type: ADME; in short: as §1
Rattus norvegicus = assay: AUC in rat at 5 mg/kg, po; assay type: ADME, organism-based, Plasma; set-up: dose 5 mg/kg, route oral; details: in vivo
In short: (§2)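 Rats dosed orally at 5 mg/kg; plasma Cmax and AUC determined.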

[4] = system: Human immunodeficiency virus 1; assay: Antiviral activity against HIV1 with reverse transcriptase K103N/L100I mutation in human MT4 cells assessed as reduction of virus-induced cytopathic effect; assay type: functional, organism-based; details: Human immunodeficiency virus 1, MT4
In short: (§3)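 MT4 cells infected with HIV-1 and incubated with compound in the presence of 10% fetal bovine serum. Read-out is the reduction of virus-induced cytopathic effect. EC50 derived; each value is the mean of at least two independent assays.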

Canis familiaris = assay: AUC in dog at 5 mg/kg, po; assay type: ADME, organism-based, Canis lupus familiaris, Plasma; set-up: dose 5 mg/kg, route oral; details: in vivo
[5] = Bioavailability in dog at 2.5 mg/kg, iv; assay type: ADME, organism-based, Canis lupus familiaris; details: in vivo
[6] = Bioavailability in rat at 2.5 mg/kg, iv; assay type: ADME, organism-based; details: in vivo
In short: (§4)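 Rats given 2.5 mg/kg intravenously; half-life determined; apparent oral bioavailability calculated relative to oral dosing.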

Cytochrome P450 2C9 = Cytochrome P450 2C9 (Homo sapiens, UniProt P11712); assay: Inhibition of CYP2C9; assay type: ADME; in short: as §1
[7] = Cmax in rat at 5 mg/kg, po; assay type: ADME, organism-based; set-up: dose 5 mg/kg, route oral; details: in vivo; in short: as §2
[8] = system: Human immunodeficiency virus 1; assay: Antiviral activity against HIV1 with reverse transcriptase G190A mutation in human MT4 cells assessed as reduction of virus-induced cytopathic effect; assay type: functional, organism-based; details: Human immunodeficiency virus 1, MT4; in short: as §3
[9] = Cmax in dog at 5 mg/kg, po; assay type: ADME, organism-based, Canis lupus familiaris; set-up: dose 5 mg/kg, route oral; details: in vivo
Cytochrome P450 1A2 = molecular target: T2, Cytochrome P450 1A2 (Homo sapiens, UniProt P05177); assay: Inhibition of CYP1A2; assay type: ADME; in short: as §1
T2 sequence (P05177 whole entry): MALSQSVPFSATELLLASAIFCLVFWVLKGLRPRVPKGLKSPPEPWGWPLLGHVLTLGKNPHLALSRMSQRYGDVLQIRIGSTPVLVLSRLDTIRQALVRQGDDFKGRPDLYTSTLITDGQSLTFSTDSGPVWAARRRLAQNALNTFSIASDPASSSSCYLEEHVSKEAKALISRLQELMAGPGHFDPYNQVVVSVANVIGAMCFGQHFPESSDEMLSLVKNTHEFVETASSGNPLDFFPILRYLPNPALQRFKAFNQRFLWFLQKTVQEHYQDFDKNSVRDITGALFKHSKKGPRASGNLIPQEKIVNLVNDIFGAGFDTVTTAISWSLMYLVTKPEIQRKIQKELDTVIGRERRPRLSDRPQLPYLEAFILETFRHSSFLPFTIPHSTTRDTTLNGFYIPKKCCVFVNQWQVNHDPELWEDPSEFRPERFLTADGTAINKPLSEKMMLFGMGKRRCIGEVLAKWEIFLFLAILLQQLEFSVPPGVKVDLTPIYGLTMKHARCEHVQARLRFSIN

Cytochrome P450 2C19 = Cytochrome P450 2C19 (Homo sapiens, UniProt P33261); assay: Inhibition of CYP2C19; assay type: ADME; in short: as §1
[10] = Half life in rat at 2.5 mg/kg, iv; assay type: ADME, organism-based; set-up: dose 2.5 mg/kg, route intravenous; details: in vivo; in short: as §4
[11] = Half life in dog at 2.5 mg/kg, iv; assay type: ADME, organism-based, Canis lupus familiaris; set-up: dose 2.5 mg/kg, route intravenous; details: in vivo
[12] = system: Human immunodeficiency virus 1; assay: Antiviral activity against HIV1 in human MT4 cells assessed as reduction of viral-induced cytopathic effect in presence of human serum; assay type: functional, organism-based; details: Human immunodeficiency virus 1, MT4
In short: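 HIV-1-infected MT4 cells incubated with compound in presence of 40% human serum; reduction of viral cytopathic effect measured; EC50 derived.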

[13] = system: Human immunodeficiency virus 1; assay: Antiviral activity against HIV1 with reverse transcriptase K103N/Y181C mutation in human MT4 cells assessed as reduction of virus-induced cytopathic effect; assay type: functional, organism-based; details: Human immunodeficiency virus 1, MT4; in short: as §3
[14] = molecular target: T1, Human immunodeficiency virus type 1 reverse transcriptase; assay: Binding affinity to HIV1 wild-type reverse transcriptase by surface plasmon resonance spectroscopy
[15] = system: Human immunodeficiency virus 1; assay: Antiviral activity against HIV1 with reverse transcriptase Y181C mutation in human MT4 cells assessed as reduction of virus-induced cytopathic effect; assay type: functional, organism-based; details: Human immunodeficiency virus 1, MT4; in short: as §3
[16] = system: Human immunodeficiency virus 1; assay: Antiviral activity against HIV1 with reverse transcriptase K103N mutation in human MT4 cells assessed as reduction of virus-induced cytopathic effect; assay type: functional, organism-based; details: Human immunodeficiency virus 1, MT4; in short: as §3
[17] = system: Human immunodeficiency virus 1; assay: Antiviral activity against HIV1 in human MT4 cells assessed as reduction of viral-induced cytopathic effect; assay type: functional, organism-based; details: Human immunodeficiency virus 1, MT4

Chain of Cytochrome P450 3A4 (P08684 whole entry): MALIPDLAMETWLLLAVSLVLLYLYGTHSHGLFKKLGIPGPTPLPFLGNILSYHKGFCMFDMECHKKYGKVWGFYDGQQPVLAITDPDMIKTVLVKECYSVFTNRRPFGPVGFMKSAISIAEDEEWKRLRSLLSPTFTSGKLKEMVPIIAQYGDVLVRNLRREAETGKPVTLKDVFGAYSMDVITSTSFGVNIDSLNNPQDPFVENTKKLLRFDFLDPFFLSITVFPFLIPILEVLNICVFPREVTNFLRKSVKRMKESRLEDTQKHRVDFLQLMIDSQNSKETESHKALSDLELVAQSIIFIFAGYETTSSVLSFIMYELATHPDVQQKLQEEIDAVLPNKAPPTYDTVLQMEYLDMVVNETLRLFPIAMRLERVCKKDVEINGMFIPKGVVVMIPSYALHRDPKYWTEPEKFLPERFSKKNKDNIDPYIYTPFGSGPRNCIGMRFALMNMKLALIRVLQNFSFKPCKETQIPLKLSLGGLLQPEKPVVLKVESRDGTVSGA
Chain of Cytochrome P450 2C19 (P33261 whole entry): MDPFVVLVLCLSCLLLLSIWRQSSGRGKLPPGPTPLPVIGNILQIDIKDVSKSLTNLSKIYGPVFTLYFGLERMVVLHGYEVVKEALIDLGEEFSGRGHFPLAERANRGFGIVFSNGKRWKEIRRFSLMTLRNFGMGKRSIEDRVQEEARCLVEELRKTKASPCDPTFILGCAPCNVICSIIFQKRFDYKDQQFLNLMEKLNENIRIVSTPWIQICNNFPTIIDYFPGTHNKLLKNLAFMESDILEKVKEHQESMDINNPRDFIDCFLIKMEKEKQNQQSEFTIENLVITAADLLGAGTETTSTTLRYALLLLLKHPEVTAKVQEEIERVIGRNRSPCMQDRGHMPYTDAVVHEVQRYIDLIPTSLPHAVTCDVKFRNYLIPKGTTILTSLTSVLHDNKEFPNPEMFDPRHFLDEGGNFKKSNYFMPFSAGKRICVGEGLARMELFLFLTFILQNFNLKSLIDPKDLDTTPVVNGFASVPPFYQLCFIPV
Chain of Cytochrome P450 2D6 (P10635 whole entry): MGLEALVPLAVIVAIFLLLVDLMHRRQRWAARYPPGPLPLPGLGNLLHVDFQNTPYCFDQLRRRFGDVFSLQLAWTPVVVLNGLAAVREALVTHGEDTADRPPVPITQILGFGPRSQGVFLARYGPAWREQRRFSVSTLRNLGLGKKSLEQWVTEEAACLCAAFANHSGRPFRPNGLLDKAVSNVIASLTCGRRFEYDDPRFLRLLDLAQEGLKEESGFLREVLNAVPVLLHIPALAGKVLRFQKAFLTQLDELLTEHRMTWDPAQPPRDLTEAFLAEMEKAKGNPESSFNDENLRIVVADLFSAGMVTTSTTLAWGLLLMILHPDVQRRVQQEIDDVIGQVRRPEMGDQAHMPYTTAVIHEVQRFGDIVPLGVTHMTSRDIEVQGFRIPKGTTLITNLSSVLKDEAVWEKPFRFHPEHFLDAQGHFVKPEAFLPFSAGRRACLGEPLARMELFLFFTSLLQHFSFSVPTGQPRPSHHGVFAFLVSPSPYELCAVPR
Chain of Cytochrome P450 2C9 (P11712 whole entry): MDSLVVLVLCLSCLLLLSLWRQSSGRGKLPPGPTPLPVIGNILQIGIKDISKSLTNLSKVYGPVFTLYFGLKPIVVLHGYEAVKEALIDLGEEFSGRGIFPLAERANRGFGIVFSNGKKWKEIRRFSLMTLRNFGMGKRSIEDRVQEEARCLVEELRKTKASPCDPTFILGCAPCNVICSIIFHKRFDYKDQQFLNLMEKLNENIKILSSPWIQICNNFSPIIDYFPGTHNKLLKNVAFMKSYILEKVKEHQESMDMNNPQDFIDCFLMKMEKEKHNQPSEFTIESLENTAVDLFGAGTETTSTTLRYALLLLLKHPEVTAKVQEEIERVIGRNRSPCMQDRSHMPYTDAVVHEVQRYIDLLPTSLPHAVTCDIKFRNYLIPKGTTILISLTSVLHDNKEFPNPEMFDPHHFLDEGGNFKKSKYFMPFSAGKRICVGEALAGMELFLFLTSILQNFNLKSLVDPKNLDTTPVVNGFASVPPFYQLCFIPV

IC50 (Cytochrome P450 3A4): 600 nM
IC50 [1]: 8200 nM
Compound: O=C(c1cccc(Cl)c1)c1cc(Cc2ccc(=O)[nH]n2)cc2ccoc12

Compound: Cc1cc(Cc2ccc(Cl)c(Oc3ccccc3)c2)n[nH]c1=O
IC50 [2]: 2130 nM
IC50 [3]: 920 nM
IC50 [1]: 360 nM

IC50 [1]: 21000 nM
Compound: O=c1ccc(Cc2cccc(Oc3cccc(Cl)c3)c2)n[nH]1

IC50 [1]: 14000 nM
Compound: Cc1cc(Cl)cc(Oc2cccc(Cc3ccc(=O)[nH]n3)c2)c1

IC50 [1]: 100 nM
Compound: O=c1ccc(Cc2ccc(Cl)c(Oc3cccc(Cl)c3)c2)n[nH]1

Compound: Cc1cc(Cc2ccc(Cl)c(Oc3ccccc3)c2F)n[nH]c1=O
IC50 [2]: 210 nM
IC50 [3]: 50 nM
IC50 [1]: 20 nM

Compound: Cc1cc(Cc2ccc(Cl)c(Oc3cc(F)cc(C#N)c3)c2F)n[nH]c1=O
IC50 (Cytochrome P450 3A4): 24000 nM
IC50 (Cytochrome P450 2D6): > 50000 nM
AUC (Rattus norvegicus): 22.4 uM.hr/ml
EC50 [4]: 3 nM
AUC (Canis familiaris): 8.8 uM.hr/ml
EC50 [3]: 2 nM
bioavailability [5]: 34%
bioavailability [6]: 61%
IC50 (Cytochrome P450 2C9): 8000 nM
Cmax [7]: 2300 nM
EC50 [8]: 1 nM
Cmax [9]: 1470 nM
IC50 (Cytochrome P450 1A2): > 50000 nM
IC50 (Cytochrome P450 2C19): 21000 nM
half-life [10]: 3.8 h
half-life [11]: 6.4 h
EC50 [12]: 11 nM
EC50 [13]: 41 nM
Kd [14]: 8.4 nM

Compound: O=c1ccc(Cc2ccc(Cl)c(Oc3ccccc3)c2F)n[nH]1
IC50 [2]: 500 nM
IC50 [3]: 430 nM
IC50 [1]: 100 nM

IC50 (Cytochrome P450 3A4): 180 nM
IC50 [1]: 3900 nM
Compound: O=c1ccc(Cc2cc(Cc3cccc(Cl)c3)c3occc3c2)n[nH]1

Compound: O=c1ccc(Cc2ccc(Cl)c(Oc3ccccc3)c2)n[nH]1
IC50 [2]: 5490 nM
IC50 [3]: 3350 nM
IC50 [1]: 520 nM

Compound: O=C(c1ccc(Cl)cc1)c1cc(Cc2ccc(=O)[nH]n2)cc2ccoc12
IC50 [2]: 360 nM
IC50 [3]: 260 nM
IC50 [1]: 400 nM
EC50 [15]: 210 nM
EC50 [16]: 70 nM
EC50 [17]: 80 nM

IC50 (Cytochrome P450 3A4): 410 nM
IC50 [1]: 1000 nM
Compound: O=c1ccc(Cc2cc(Oc3cccc(Cl)c3)c3occc3c2)n[nH]1

Compound: COc1cc(C#N)cc(Oc2c(Cl)ccc(Cc3cc(C)c(=O)[nH]n3)c2F)c1
EC50 [4]: 2 nM
EC50 [8]: 1 nM
EC50 [12]: 15 nM
EC50 [13]: 31 nM

IC50 [1]: 640 nM
Compound: Cc1ccc(Cc2ccc(=O)[nH]n2)cc1Oc1cccc(Cl)c1

Compound: Cc1cc(Cc2ccc(Cl)c(Oc3cc(C#N)cc(C#N)c3)c2F)n[nH]c1=O
EC50 [3]: 2 nM
EC50 [8]: 1 nM
EC50 [12]: 7 nM
EC50 [13]: 19 nM

Compound: O=C1Nc2ccc(Cl)cc2C(C#CC2CC2)(C(F)(F)F)O1 (single isomer, unassigned) [EFAVIRENZ]
EC50 [4]: > 500 nM
EC50 [8]: 6 nM
EC50 [12]: 19 nM
EC50 [13]: 83 nM
